According to ChEMBL document CHEMBL1145545, “Discovery of a novel A2B adenosine receptor antagonist as a clinical candidate for chronic inflammatory airway diseases” (J Med Chem, 2008):

How the values were obtained:
[1] = species: Homo sapiens; test: Selectivity for human recombinant adenosine A2B receptor over human recombinant adenosine A1 receptor
[2] = target: T1, Adenosine receptor A2b (Homo sapiens, UniProt P29275); test: Displacement of [3H]ZM-241385 from human recombinant adenosine A2B receptor expressed in HEK293 cells; format: cell-based
T1 sequence (P29275 whole entry): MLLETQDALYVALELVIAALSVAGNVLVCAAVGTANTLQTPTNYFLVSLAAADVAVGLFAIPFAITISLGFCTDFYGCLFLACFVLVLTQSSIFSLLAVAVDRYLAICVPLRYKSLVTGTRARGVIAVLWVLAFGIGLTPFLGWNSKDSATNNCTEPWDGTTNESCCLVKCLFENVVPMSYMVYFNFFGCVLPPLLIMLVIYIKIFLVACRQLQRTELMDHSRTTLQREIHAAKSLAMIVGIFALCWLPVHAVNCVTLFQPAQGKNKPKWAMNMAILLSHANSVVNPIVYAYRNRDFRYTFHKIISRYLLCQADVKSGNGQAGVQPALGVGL
Method in brief: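 Membranes from HEK293 cells stably expressing human A2B receptor; competition with 10 nM radioligand, 50 µg membrane protein, in 50 mM Tris/1 mM EDTA with 1 U/mL adenosine deaminase, 25 °C for 90 min with gentle agitation; filtration, four ice-cold Tris/MgCl2 washes. Nonspecific binding defined with 10 µM unlabelled ligand; Ki calculated.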

[3] = target: T2, Adenosine receptor A1 (Homo sapiens, UniProt P30542); test: Displacement of [3H]CPX from human recombinant adenosine A1 receptor expressed in CHO cells; format: cell-based
T2 sequence (P30542 whole entry): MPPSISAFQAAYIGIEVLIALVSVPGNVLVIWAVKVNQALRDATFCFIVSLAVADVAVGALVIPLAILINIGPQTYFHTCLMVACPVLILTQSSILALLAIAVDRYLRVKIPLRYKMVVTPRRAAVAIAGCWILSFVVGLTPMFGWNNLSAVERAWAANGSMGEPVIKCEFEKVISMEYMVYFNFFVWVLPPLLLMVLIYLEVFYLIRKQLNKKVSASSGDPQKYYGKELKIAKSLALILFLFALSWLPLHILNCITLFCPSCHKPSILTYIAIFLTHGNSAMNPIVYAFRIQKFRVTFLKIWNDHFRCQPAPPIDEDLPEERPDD
Method in brief: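 CHO cell membranes stably expressing human A1 receptor; 0.5 nM [3H]CPX competed with test compound in 50 mM Tris/1 mM EDTA plus 1 U/mL adenosine deaminase, 25 °C, 90 min, gentle agitation; filtration and four ice-cold Tris/MgCl2 washes. Nonspecific binding defined with 1 µM CPX; Ki values derived.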

[4] = target: Adenosine receptor A2a (Homo sapiens, UniProt P29274); test: Displacement of [3H]ZM-241385 from human recombinant adenosine A2A receptor expressed in HEK293 cells; format: cell-based
Sequence of Adenosine receptor A2a (P29274 whole entry): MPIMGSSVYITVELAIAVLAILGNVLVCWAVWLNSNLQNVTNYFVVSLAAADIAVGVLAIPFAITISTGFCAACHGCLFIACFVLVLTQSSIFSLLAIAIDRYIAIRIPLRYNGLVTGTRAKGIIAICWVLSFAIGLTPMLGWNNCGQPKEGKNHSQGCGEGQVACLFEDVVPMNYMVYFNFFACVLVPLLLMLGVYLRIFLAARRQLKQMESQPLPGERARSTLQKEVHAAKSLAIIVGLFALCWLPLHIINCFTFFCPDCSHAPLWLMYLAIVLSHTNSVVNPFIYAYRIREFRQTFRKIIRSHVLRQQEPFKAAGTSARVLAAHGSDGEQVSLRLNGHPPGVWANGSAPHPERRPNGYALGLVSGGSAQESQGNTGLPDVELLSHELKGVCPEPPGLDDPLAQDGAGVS
Method in brief: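 Membranes from HEK293 cells stably expressing human A2A receptor; 2 nM radioligand competed in 50 mM Tris/1 mM EDTA with 1 U/mL adenosine deaminase for 90 min at 25 °C with agitation; filtration, four ice-cold Tris/MgCl2 washes. Nonspecific binding defined with 1 µM unlabelled ligand; Ki computed.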

[5] = target: T3, Adenosine receptor A3 (Homo sapiens, UniProt P0DMS8); test: Displacement of [125I]ABMECA from human recombinant adenosine A3 receptor expressed in CHO cells; format: cell-based
T3 sequence (P0DMS8 whole entry): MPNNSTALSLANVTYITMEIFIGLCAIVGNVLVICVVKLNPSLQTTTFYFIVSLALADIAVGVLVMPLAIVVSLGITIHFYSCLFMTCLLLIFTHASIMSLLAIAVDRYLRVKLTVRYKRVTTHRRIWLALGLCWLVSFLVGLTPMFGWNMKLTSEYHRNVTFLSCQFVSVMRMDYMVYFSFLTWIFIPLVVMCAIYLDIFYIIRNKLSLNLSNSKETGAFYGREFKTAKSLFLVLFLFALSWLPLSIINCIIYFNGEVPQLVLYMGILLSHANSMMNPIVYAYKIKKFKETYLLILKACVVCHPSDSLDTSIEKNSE
Method in brief: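 Human A3 receptor stably expressed in CHO cells; membranes incubated with 0.1 nM 125I-AB-MECA and test compound in 50 mM Tris, 1 mM EDTA, 10 mM MgCl2 plus 1 U/mL adenosine deaminase, 25 °C, 90 min; filtration, four ice-cold washes. Nonspecific binding defined with 1 µM IB-MECA; Ki determined.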

[6] = species: Homo sapiens; test: Selectivity for human recombinant adenosine A2B receptor over human recombinant adenosine A2A receptor
[7] = species: Homo sapiens; test: Selectivity for human recombinant adenosine A2B receptor over human recombinant adenosine A3 receptor
[8] = target: T4, Adenosine receptor A2b (Mus musculus) (UniProt Q60614); test: Antagonist activity at mouse adenosine A2B receptor expressed in NIH3T3 cells assessed as inhibition of NECA-induced cAMP accumulation; format: functional, cell-based
T4 sequence (whole entry): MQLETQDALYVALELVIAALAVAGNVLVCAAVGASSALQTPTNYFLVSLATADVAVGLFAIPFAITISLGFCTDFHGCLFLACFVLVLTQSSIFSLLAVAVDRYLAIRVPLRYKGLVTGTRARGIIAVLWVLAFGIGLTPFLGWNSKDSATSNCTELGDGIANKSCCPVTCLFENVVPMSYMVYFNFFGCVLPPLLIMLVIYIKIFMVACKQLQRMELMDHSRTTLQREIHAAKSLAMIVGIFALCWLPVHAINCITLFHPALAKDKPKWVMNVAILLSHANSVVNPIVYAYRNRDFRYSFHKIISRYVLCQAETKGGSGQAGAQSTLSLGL
Method in brief: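 Mouse NIH/3T3 cells stimulated with NECA (1 nM to 100 µM) without or with increasing antagonist concentrations; cAMP accumulation measured. KB obtained by Schild analysis; mean ± SEM of three experiments in duplicate.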

[9] = Cmax in Sprague-Dawley rat at 2 mg/kg, po; format: ADME, organism-based; design: dose 2 mg/kg, route oral; settings: in vivo
[10] = Half life in Sprague-Dawley rat at 2 mg/kg, po; format: ADME, organism-based; design: dose 2 mg/kg, route oral; settings: in vivo
[11] = Plasma concentration in Sprague-Dawley rat at 2 mg/kg, po after 4 hrs; format: ADME, organism-based; design: dose 2 mg/kg, route oral
[12] = Plasma concentration in Sprague-Dawley rat at 2 mg/kg, po after 6 hrs; format: ADME, organism-based; design: dose 2 mg/kg, route oral
[13] = AUC (0 to tlast) in Sprague-Dawley rat at 2 mg/kg, po; format: ADME, organism-based; design: dose 2 mg/kg, route oral; settings: plasma
[14] = Tmax in Sprague-Dawley rat at 2 mg/kg, po; format: ADME, organism-based; design: dose 2 mg/kg, route oral; settings: in vivo

| Ratio Ki [1] | Ki [2] | Ki [3] | Ki [4] | Ki [5] | Ratio Ki [6] | Ratio Ki [7] | Kb [8] | Cmax [9] | half-life [10] | concentration at 4 h [11] | concentration at 6 h [12] | AUC(0-t) [13] | Tmax [14] | Structure (SMILES) |
| --- | --- | --- | --- | --- | --- | --- | --- | --- | --- | --- | --- | --- | --- | --- |
| 88 | 22 nM | 1940 nM | 3280 nM | 1070 nM | 149 | 48 | 2 nM | 1110 ng/mL | 4.25 h | – | – | – | – | CCCn1c(=O)c2[nH]c(-c3cnn(Cc4cccc(C(F)(F)F)c4)c3)nc2n(CC)c1=O [GS 6201] |
| 16 | 21 nM | 347 nM | 408 nM | 204 nM | 19 | 9 | – | – | – | – | – | – | – | CC(C)Cn1c(=O)c2[nH]c(-c3cnn(Cc4ccccc4)c3)nc2n(C)c1=O |
| 80 | 16 nM | 1280 nM | 2280 nM | 400 nM | 142 | 25 | – | – | – | – | – | – | – | CCn1c(=O)n(CC2CC2)c(=O)c2[nH]c(-c3cnn(Cc4ccc(C(F)(F)F)nc4)c3)nc21 |
| 6 | 60 nM | 352 nM | 301 nM | 107 nM | 5 | 2 | – | – | – | – | – | – | – | CC(C)Cn1c(=O)c2[nH]c(-c3cnn(Cc4cccc(F)c4)c3)nc2n(C)c1=O |
| 139 | 18 nM | 2500 nM | 2250 nM | 440 nM | 125 | 24 | – | 671 ng/mL | 9.7 h | – | – | – | – | CCCn1c(=O)c2[nH]c(-c3cnn(Cc4ccc(C(F)(F)F)nc4)c3)nc2n(CC)c1=O |
| 10 | 22 nM | 218 nM | 272 nM | 326 nM | 12 | 15 | – | – | – | – | – | – | – | CCn1c(=O)n(CC2CC2)c(=O)c2[nH]c(-c3cnn(Cc4cccc(C(F)(F)F)c4)c3)nc21 |
| 33 | 45 nM | 1520 nM | 670 nM | 290 nM | 15 | 6 | – | – | – | – | – | – | – | CCCn1c(=O)c2[nH]c(-c3cnn(Cc4ccc(C)nc4)c3)nc2n(CC)c1=O |
| > 250 | 24 nM | > 6000 nM | > 5000 nM | > 9000 nM | > 208 | > 375 | – | 34.6 ng/mL | – | 7.75 ng/mL | 17.3 ng/mL | 65.6 ng·h/mL | 6 h | CCCn1c(=O)c2[nH]c(-c3cnn(Cc4noc(-c5ccc(C(F)(F)F)cc5)n4)c3)nc2n(CC)c1=O |
| 58 | 6 nM | 350 nM | 231 nM | 282 nM | 38 | 47 | – | – | – | – | – | – | – | CCn1c(=O)c2[nH]c(-c3cnn(Cc4cccc(F)c4)c3)nc2n(C)c1=O |
| 38 | 11 nM | 427 nM | 481 nM | 453 nM | 43 | 41 | – | – | – | – | – | – | – | CCCCn1c(=O)c2[nH]c(-c3cnn(Cc4cccc(C(F)(F)F)c4)c3)nc2n(C)c1=O |
| 180 | 20 nM | 3590 nM | 5410 nM | 350 nM | 270 | 17 | – | – | – | – | – | – | – | CCn1c(=O)n(CC(C)C)c(=O)c2[nH]c(-c3cnn(Cc4ccc(C(F)(F)F)nc4)c3)nc21 |
